Molecular target: T1, Pol-γ (exo- mutant) (Homo sapiens, UniProt P54098, D198A/E200A)
T1 sequence (P54098 26-1239 D198A/E200A limits assumed): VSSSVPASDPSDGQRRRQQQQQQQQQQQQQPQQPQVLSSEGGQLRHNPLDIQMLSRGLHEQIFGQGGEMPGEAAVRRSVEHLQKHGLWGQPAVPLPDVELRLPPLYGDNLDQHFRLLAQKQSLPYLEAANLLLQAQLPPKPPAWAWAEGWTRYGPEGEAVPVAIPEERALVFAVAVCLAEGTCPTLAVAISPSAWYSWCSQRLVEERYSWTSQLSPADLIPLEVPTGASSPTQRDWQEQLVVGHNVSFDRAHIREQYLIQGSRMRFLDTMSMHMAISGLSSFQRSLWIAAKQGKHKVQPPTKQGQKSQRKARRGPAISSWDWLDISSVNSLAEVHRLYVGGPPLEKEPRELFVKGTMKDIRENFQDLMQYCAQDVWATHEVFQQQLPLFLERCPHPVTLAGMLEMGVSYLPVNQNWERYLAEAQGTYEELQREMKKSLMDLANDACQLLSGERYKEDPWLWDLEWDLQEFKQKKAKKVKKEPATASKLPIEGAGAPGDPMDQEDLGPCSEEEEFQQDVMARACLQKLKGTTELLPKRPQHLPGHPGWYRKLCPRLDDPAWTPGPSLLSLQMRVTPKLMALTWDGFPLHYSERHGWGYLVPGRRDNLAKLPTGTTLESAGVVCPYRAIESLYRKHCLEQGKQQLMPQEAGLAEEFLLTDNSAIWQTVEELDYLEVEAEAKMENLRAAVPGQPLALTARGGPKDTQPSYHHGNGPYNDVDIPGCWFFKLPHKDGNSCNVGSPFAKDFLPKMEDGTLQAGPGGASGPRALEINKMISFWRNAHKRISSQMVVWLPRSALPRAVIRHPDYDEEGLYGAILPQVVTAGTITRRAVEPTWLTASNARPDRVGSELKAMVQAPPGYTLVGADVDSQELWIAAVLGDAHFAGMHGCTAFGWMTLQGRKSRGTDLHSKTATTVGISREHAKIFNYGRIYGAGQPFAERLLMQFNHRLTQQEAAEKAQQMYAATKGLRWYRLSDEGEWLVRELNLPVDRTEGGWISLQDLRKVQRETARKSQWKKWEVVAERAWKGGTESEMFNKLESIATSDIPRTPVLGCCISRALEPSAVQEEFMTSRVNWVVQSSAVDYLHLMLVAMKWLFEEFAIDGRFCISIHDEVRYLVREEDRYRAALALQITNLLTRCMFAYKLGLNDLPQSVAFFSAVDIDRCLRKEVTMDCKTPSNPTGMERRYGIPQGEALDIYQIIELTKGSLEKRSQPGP
Assay: Non-obligate chain termination assay
Assay type: biochemical
Settings: for chain elongation with analog in excess over dTTP: analog 1 μM at 10-fold (FIAU-TP also 100-fold) excess over dTTP; for chain elongation with analog substituted for dTTP: analog 1 μM, no dTTP; for effect on chain elongation in the presence of native dTTP: dTTP 1 μM, analog at 0.01, 0.1 or 1 μM, 37°C, 10 min
In short: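 A 23-mer DNA primer was 5′-end labelled with γ-³²P ATP and annealed to a 50-mer template. Extension required reading through nine consecutive template adenosines. Reactions used 10 units exonuclease-deficient human Pol-γ, with test analogue (0.01–1 μM) alone or with dTTP, plus native dATP/dCTP/dGTP, for 10 min at 37°C. Samples were stopped with loading dye, heated 100°C 5 min, run on 12% urea PAGE and phosphorimaged.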

| Structure (SMILES) | chain elongation with analog in excess over dTTP | chain elongation with analog substituted for dTTP | effect on chain elongation in the presence of native dTTP |
| --- | --- | --- | --- |
| O=c1ccn([C@@H]2O[C@H](COP(=O)(O)OP(=O)(O)OP(=O)(O)O)[C@@H](O)[C@H]2F)c(=O)[nH]1 [2′-F-UTP] | the presence of dTTP reduced the elongation defect | weak smear of elongated species with very little full-length product | essentially no impact on chain elongation |
| O=c1[nH]c(=O)n([C@@H]2O[C@H](COP(=O)(O)OP(=O)(O)OP(=O)(O)O)[C@@H](O)[C@@H]2F)cc1I [FIAU-TP, fialuridine triphosphate, reference compound] | continued to strongly impair elongation | restricted elongation products to 31 nucleotides in length | caused a reduction in full-length product and an increase in shorter products at the highest concentration |

— publication PMC6468299 (Nucleic Acids Research, 2019)
